As a reminder, the pKi is the Ki on a negative log10 scale, so that one unit is a factor of ten. A higher pKi goes with a small Ki.

The source of these data is ChEMBL document CHEMBL3243948, “Vitamin B6 antagonists obtained by replacing or modifying the 2-methyl group” (J Med Chem, 1977).

SMILES strings stand for the structures. pIC50, pKi: −log10 of the molar value. Calls of active or inactive are those of the source. The rule behind the calls is not given here. Some results are limits rather than exact numbers.

Assay [1] concerns TA3. In words: Growth inhibition of mouse TA3 cells in presence of 10^-7 M pyridoxal. The class given is functional. The method in brief: (§1)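 Mouse mammary adenocarcinoma TA3 cells cultured in Eagle's medium with minimal pyridoxal (1 X 10^-7 M) to sustain growth. Compounds were scored for inhibition of growth.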
Assay [2] has as its system TA3. In words: Growth inhibition of mouse TA3 cells at 1 X 10^-4 M in presence of 10^-7 M pyridoxal. The class given is functional, cell-based.
Assay [3] relates to TA3. In words: Growth inhibition of mouse TA3 cells in presence of 10^-5 M pyridoxal. The class given is functional. An outline of the steps:
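TA3 mouse mammary adenocarcinoma cells grown in complete Eagle's medium, which holds a higher pyridoxal level than the minimal medium. Compounds were tested for growth inhibition.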

In assay [4] the target is T1, Pyridoxal kinase (Homo sapiens, UniProt O00764).
T1 sequence (O00764 whole entry): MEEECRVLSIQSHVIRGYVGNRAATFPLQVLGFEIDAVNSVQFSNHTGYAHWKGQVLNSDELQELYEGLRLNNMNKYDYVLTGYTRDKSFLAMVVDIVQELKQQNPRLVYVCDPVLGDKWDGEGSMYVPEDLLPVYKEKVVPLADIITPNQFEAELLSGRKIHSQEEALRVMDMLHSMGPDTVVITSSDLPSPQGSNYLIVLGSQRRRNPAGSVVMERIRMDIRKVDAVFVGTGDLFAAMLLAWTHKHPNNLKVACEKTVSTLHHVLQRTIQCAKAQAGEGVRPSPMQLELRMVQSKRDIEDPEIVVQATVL
In words: Competitive inhibition of pyridoxal phosphokinase (unknown origin). An outline of the steps:
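Inhibitor tested against pyridoxal phosphokinase-catalysed phosphorylation of pyridoxal (substrate). Ki derived from competitive kinetics.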

Assay [5] concerns TA3. In words: Growth inhibition of mouse TA3 cells in presence of 10^-7 M pyridoxal relative to control. The class given is functional. The method in brief: as §1
[6] abbreviates: Mus musculus, TA3, read-out: ID50 (the source's name).

Take `O=C(SCc1ncc(CO)c(CO)c1OCc1ccccc1)c1ccccc1`: in assay [1], the ID50 stood at 3 ×10⁻⁵ M.

Regarding `Cn1c(=O)oc2c(CO)c(CO)cnc21`, the ID50 in assay [1] is over 1 ×10⁻⁴ M. With `COC(=O)c1cncc(OC)c1C(=O)OC`, the “growth inhibition (GI)” value in assay [2] is “inactive”. Turning to `N/N=C/c1ncc(CO)c(CO)c1O`, the ID50 in assay [1] turned out to be 2.3 ×10⁻⁴ M. Take `OCc1cnc(F)c(O)c1CO`: the ID50 in assay [1] is over 1 ×10⁻⁴ M. Consider `OCc1cnc(Cl)c(O)c1CO`, for which the “growth inhibition (GI)” value in assay [3] is “inactive”. Besides, the ID50 in assay [1] was 4.5 ×10⁻⁵ M. The pKi in assay [4] was 4.62. With `OCc1cnc(/C=N/N=C/c2ncc(CO)c(CO)c2O)c(O)c1CO`, the results for the ID50 in assay [3] and in assay [1] were 1.1 ×10⁻⁵ M and 1.6 ×10⁻⁵ M, respectively. Turning to `C=Cc1ncc(CO)c(CO)c1O`, the pIC50 in assay [3] (setting [6]) and in assay [1] (setting [6]) was 5.03 throughout. Consider `Br.COC(=O)N(C)c1ncc(CO)c(CO)c1OCc1ccccc1`, for which the ID50 in assay [1] worked out at 1.6 ×10⁻⁴ M. `C#Cc1ncc(CO)c(CO)c1O` showed a pKi in assay [4] of 3.98. For `O=Cc1ncc(CO)c(CO)c1O`, the ID50 in assay [1] amounted to 1.7 ×10⁻⁴ M. For the compound `COc1c(C(=O)O)ncc(C(=O)O)c1C(=O)O`, the “growth inhibition (GI)” value in assay [2] was “inactive”.

For `COc1cncc2c1C(=O)OC2=O`, in assay [2], the “growth inhibition (GI)” value was “inactive”. Still for that read-out and setting: with `COc1cncc(CO)c1CO` the entry was “inactive”.

As to `O=C(O)c1ncc(CO)c(CO)c1O`, the ID50 in assay [1] was over 1 ×10⁻⁴ M.

For `CC1(C)OCc2cnc(CCl)c(OCc3ccccc3)c2CO1.Cl`, the ID50 in assay [1] is 12 ×10⁻⁵ M.

On to `COc1cncc(C(=O)O)c1C(=O)O`, for which the “growth inhibition (GI)” value in assay [2] was “inactive”.

Take `CCOC(=O)c1cncc(OC)c1C(=O)OCC`: the “growth inhibition (GI)” value in assay [2] is “inactive”. Regarding `NCc1ncc(CO)c(CO)c1O`, the ID50 in assay [1] was found to be 1 ×10⁻⁵ M. Further, the “growth inhibition (GI)” value in assay [5] was determined as 25%.

With `COc1c(C)ncc(CO)c1CO`, the “growth inhibition (GI)” value in assay [2] is “inactive”. Regarding `NC(=O)c1ncc(CO)c(CO)c1O`, the ID50 in assay [1] was found to be 1 ×10⁻⁴ M. In addition, in assay [5], the “growth inhibition (GI)” value stood at 40%. For the compound `Cl.Nc1ncc(CO)c(CO)c1O`, the “growth inhibition (GI)” value in assay [3] was “inactive”. Moreover, in assay [1], the ID50 came to 1.25 ×10⁻⁵ M.

As for `CNc1ncc(CO)c(CO)c1O.Cl`, the ID50 in assay [1] was 1 ×10⁻⁴ M. For the same compound, the “growth inhibition (GI)” value in assay [5] is given as 15%.
